Data as given in ChEMBL document CHEMBL5303300, “EUbOPEN Chemogenomics Library - Multiplex” (2023).
Values joined by “and” are separate entries in the source; they are usually repeats but may differ in a detail not shown here. Equal values may be shown once.

Key:
Fibroblast = experiment: Multiplex assay against human fibroblast; format: toxicity, cell-based; settings: number of replicates 2
Outline: (§1)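 Compound was added to live cells that had been stained at seeding with Hoechst33342, BioTracker Green Microtubule Cytoskeleton Dye, MitoTracker Red and Annexin V Alexa Fluor 680, and imaging followed on a CQ1 microscope at 37°C and 5% CO2. CellPathfinder machine-learning gating divided cells into Hoechst high-intensity objects or normal cells, normal cells into healthy, pyknosed or fragmented nuclei, and pyknosed cells into mitotic or apoptotic. Tubulin, mitochondrial-mass and membrane-permeability phenotypes are per cents of healthy-nucleus cells.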

HEK-293T = experiment: Multiplex assay against HEK293T; format: toxicity, cell-based; settings: human, number of replicates 2; outline: as §1
[1] = 12 h, 1 µM, compound concentration 1 uM
[2] = 12 h, 10 µM, compound concentration 10 uM
[3] = 24 h, 1 µM, compound concentration 1 uM
[4] = 24 h, 10 µM, compound concentration 10 uM
[5] = 48 h, 1 µM, compound concentration 1 uM
[6] = 48 h, 10 µM, compound concentration 10 uM

COc1ncc(-c2cc(-c3ncc(CN4C[C@@H](C)O[C@@H](C)C4)o3)c3cn[nH]c3c2)cc1NS(C)(=O)=O
Population Apoptotic (%) (Fibroblast; [1]): 48%
Population Fragmented Nuclei (%) (Fibroblast; [1]): 7% and 8%
Population Healthy Nuclei (%) (Fibroblast; [1]): 77% and 70%
Population Hoechst High Intensity Objects (%) (Fibroblast; [1]): 0%
Population Membrane Permeable-Phenotype (%) (Fibroblast; [1]): 5% and 10%
Population Mitochondria Different-Phenotype (%) (Fibroblast; [1]): 0%
Population Mitotic Cells (%) (Fibroblast; [1]): 51%
Population Normal (%) (Fibroblast; [1]): 100%
Population Pyknosed Nuclei (%) (Fibroblast; [1]): 14% and 21%
Population Tubulin-Different-Phenotype (%) (Fibroblast; [1]): 13% and 11%
Total Cell Count (Fibroblast; [1]): 228 and 199
Population Apoptotic (%) (Fibroblast; [2]): 30% and 51%
Population Fragmented Nuclei (%) (Fibroblast; [2]): 4% and 11%
Population Healthy Nuclei (%) (Fibroblast; [2]): 59% and 66%
Population Hoechst High Intensity Objects (%) (Fibroblast; [2]): 0%
Population Membrane Permeable-Phenotype (%) (Fibroblast; [2]): 10% and 9%
Population Mitochondria Different-Phenotype (%) (Fibroblast; [2]): 3% and 5%
Population Mitotic Cells (%) (Fibroblast; [2]): 69% and 48%
Population Normal (%) (Fibroblast; [2]): 100%
Population Pyknosed Nuclei (%) (Fibroblast; [2]): 35% and 22%
Population Tubulin-Different-Phenotype (%) (Fibroblast; [2]): 40% and 37%
Total Cell Count (Fibroblast; [2]): 129 and 148
Population Apoptotic (%) (Fibroblast; [3]): 51% and 60%
Population Fragmented Nuclei (%) (Fibroblast; [3]): 6% and 9%
Population Healthy Nuclei (%) (Fibroblast; [3]): 79% and 67%
Population Hoechst High Intensity Objects (%) (Fibroblast; [3]): 0%
Population Membrane Permeable-Phenotype (%) (Fibroblast; [3]): 5% and 11%
Population Mitochondria Different-Phenotype (%) (Fibroblast; [3]): 0%
Population Mitotic Cells (%) (Fibroblast; [3]): 48% and 39%
Population Normal (%) (Fibroblast; [3]): 100% and 99%
Population Pyknosed Nuclei (%) (Fibroblast; [3]): 13% and 23%
Population Tubulin-Different-Phenotype (%) (Fibroblast; [3]): 9% and 13%
Total Cell Count (Fibroblast; [3]): 224 and 204
Population Apoptotic (%) (Fibroblast; [4]): 55% and 66%
Population Fragmented Nuclei (%) (Fibroblast; [4]): 6% and 11%
Population Healthy Nuclei (%) (Fibroblast; [4]): 62% and 71%
Population Hoechst High Intensity Objects (%) (Fibroblast; [4]): 0%
Population Membrane Permeable-Phenotype (%) (Fibroblast; [4]): 0% and 6%
Population Mitochondria Different-Phenotype (%) (Fibroblast; [4]): 3% and 4%
Population Mitotic Cells (%) (Fibroblast; [4]): 45% and 33%
Population Normal (%) (Fibroblast; [4]): 100%
Population Pyknosed Nuclei (%) (Fibroblast; [4]): 31% and 17%
Population Tubulin-Different-Phenotype (%) (Fibroblast; [4]): 30% and 25%
Total Cell Count (Fibroblast; [4]): 128 and 157
Population Apoptotic (%) (Fibroblast; [5]): 69% and 60%
Population Fragmented Nuclei (%) (Fibroblast; [5]): 12% and 10%
Population Healthy Nuclei (%) (Fibroblast; [5]): 77% and 74%
Population Hoechst High Intensity Objects (%) (Fibroblast; [5]): 0%
Population Membrane Permeable-Phenotype (%) (Fibroblast; [5]): 2% and 7%
Population Mitochondria Different-Phenotype (%) (Fibroblast; [5]): 0%
Population Mitotic Cells (%) (Fibroblast; [5]): 30% and 40%
Population Normal (%) (Fibroblast; [5]): 100% and 99%
Population Pyknosed Nuclei (%) (Fibroblast; [5]): 9% and 14%
Population Tubulin-Different-Phenotype (%) (Fibroblast; [5]): 4% and 11%
Total Cell Count (Fibroblast; [5]): 235 and 206
Population Apoptotic (%) (Fibroblast; [6]): 70% and 78%
Population Fragmented Nuclei (%) (Fibroblast; [6]): 5% and 13%
Population Healthy Nuclei (%) (Fibroblast; [6]): 64% and 67%
Population Hoechst High Intensity Objects (%) (Fibroblast; [6]): 0%
Population Membrane Permeable-Phenotype (%) (Fibroblast; [6]): 4% and 5%
Population Mitochondria Different-Phenotype (%) (Fibroblast; [6]): 4% and 1%
Population Mitotic Cells (%) (Fibroblast; [6]): 30% and 21%
Population Normal (%) (Fibroblast; [6]): 100% and 99%
Population Pyknosed Nuclei (%) (Fibroblast; [6]): 29% and 19%
Population Tubulin-Different-Phenotype (%) (Fibroblast; [6]): 39% and 28%
Total Cell Count (Fibroblast; [6]): 134 and 167
Population Apoptotic (%) (HEK-293T; [1]): 48% and 56%
Population Fragmented Nuclei (%) (HEK-293T; [1]): 3% and 2%
Population Healthy Nuclei (%) (HEK-293T; [1]): 86% and 81%
Population Hoechst High Intensity Objects (%) (HEK-293T; [1]): 10%
Population Membrane Permeable-Phenotype (%) (HEK-293T; [1]): 4% and 1%
Population Mitochondria Different-Phenotype (%) (HEK-293T; [1]): 17% and 26%
Population Mitotic Cells (%) (HEK-293T; [1]): 51% and 43%
Population Normal (%) (HEK-293T; [1]): 89%
Population Pyknosed Nuclei (%) (HEK-293T; [1]): 10% and 15%
Population Tubulin-Different-Phenotype (%) (HEK-293T; [1]): 65% and 71%
Total Cell Count (HEK-293T; [1]): 695 and 654
Population Apoptotic (%) (HEK-293T; [2]): 46% and 58%
Population Fragmented Nuclei (%) (HEK-293T; [2]): 2% and 3%
Population Healthy Nuclei (%) (HEK-293T; [2]): 75% and 82%
Population Hoechst High Intensity Objects (%) (HEK-293T; [2]): 9%
Population Membrane Permeable-Phenotype (%) (HEK-293T; [2]): 0% and 1%
Population Mitochondria Different-Phenotype (%) (HEK-293T; [2]): 54% and 51%
Population Mitotic Cells (%) (HEK-293T; [2]): 53% and 41%
Population Normal (%) (HEK-293T; [2]): 90%
Population Pyknosed Nuclei (%) (HEK-293T; [2]): 22% and 14%
Population Tubulin-Different-Phenotype (%) (HEK-293T; [2]): 88% and 87%
Total Cell Count (HEK-293T; [2]): 336 and 358
Population Apoptotic (%) (HEK-293T; [3]): 40% and 54%
Population Fragmented Nuclei (%) (HEK-293T; [3]): 7% and 5%
Population Healthy Nuclei (%) (HEK-293T; [3]): 86% and 83%
Population Hoechst High Intensity Objects (%) (HEK-293T; [3]): 12% and 10%
Population Membrane Permeable-Phenotype (%) (HEK-293T; [3]): 2% and 1%
Population Mitochondria Different-Phenotype (%) (HEK-293T; [3]): 4% and 10%
